For assay [1], the target named is T1, Bromodomain-containing protein 4 (Homo sapiens, UniProt O60885). The assay is described as follows: Inhibition of human BRD4-BD1 expressed in Escherichia coli BL21 after 1 hr by BROMOscan assay.
The target in assay [2] is T2, Bromodomain-containing protein 1 (Homo sapiens, UniProt O95696).
T2 sequence (O95696 whole entry): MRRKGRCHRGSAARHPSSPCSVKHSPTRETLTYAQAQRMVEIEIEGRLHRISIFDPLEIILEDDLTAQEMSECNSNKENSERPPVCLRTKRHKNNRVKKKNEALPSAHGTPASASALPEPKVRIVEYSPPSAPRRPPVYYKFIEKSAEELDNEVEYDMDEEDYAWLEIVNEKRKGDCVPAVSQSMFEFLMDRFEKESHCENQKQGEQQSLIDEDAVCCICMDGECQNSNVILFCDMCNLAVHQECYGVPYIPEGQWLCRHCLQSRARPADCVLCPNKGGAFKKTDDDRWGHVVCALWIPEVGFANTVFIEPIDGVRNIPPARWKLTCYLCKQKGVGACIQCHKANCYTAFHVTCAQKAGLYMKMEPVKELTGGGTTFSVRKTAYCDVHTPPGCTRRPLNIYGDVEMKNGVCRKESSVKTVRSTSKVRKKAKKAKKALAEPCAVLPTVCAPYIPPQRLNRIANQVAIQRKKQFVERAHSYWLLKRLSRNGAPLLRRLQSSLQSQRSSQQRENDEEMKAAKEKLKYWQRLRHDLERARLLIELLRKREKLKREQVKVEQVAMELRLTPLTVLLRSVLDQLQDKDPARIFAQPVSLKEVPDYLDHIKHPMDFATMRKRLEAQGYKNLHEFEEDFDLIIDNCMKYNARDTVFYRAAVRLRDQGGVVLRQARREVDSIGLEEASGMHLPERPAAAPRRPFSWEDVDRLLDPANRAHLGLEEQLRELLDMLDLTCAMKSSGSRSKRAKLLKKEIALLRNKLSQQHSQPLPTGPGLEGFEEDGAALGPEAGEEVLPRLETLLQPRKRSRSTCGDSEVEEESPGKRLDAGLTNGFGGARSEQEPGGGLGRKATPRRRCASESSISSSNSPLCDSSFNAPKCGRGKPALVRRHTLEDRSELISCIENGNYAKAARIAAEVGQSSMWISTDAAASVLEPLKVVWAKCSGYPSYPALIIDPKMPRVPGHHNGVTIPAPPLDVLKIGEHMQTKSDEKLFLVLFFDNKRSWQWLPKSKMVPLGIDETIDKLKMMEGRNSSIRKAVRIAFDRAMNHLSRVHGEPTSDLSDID
The assay is described as follows: Inhibition of human BRPF2-BRD1 expressed in Escherichia coli BL21 after 1 hr by BROMOscan assay.

Assay [3] has as its target ATPase family AAA domain-containing protein 2B (Homo sapiens, UniProt Q9ULI0). Briefly: Inhibition of human ATAD2B expressed in Escherichia coli BL21 after 1 hr by BROMOscan assay.
Assay [4] concerns the target T1, Bromodomain-containing protein 4.
Assay [5] deals with T3, Peregrin (Homo sapiens, UniProt P55201).
T3 sequence (P55201 whole entry): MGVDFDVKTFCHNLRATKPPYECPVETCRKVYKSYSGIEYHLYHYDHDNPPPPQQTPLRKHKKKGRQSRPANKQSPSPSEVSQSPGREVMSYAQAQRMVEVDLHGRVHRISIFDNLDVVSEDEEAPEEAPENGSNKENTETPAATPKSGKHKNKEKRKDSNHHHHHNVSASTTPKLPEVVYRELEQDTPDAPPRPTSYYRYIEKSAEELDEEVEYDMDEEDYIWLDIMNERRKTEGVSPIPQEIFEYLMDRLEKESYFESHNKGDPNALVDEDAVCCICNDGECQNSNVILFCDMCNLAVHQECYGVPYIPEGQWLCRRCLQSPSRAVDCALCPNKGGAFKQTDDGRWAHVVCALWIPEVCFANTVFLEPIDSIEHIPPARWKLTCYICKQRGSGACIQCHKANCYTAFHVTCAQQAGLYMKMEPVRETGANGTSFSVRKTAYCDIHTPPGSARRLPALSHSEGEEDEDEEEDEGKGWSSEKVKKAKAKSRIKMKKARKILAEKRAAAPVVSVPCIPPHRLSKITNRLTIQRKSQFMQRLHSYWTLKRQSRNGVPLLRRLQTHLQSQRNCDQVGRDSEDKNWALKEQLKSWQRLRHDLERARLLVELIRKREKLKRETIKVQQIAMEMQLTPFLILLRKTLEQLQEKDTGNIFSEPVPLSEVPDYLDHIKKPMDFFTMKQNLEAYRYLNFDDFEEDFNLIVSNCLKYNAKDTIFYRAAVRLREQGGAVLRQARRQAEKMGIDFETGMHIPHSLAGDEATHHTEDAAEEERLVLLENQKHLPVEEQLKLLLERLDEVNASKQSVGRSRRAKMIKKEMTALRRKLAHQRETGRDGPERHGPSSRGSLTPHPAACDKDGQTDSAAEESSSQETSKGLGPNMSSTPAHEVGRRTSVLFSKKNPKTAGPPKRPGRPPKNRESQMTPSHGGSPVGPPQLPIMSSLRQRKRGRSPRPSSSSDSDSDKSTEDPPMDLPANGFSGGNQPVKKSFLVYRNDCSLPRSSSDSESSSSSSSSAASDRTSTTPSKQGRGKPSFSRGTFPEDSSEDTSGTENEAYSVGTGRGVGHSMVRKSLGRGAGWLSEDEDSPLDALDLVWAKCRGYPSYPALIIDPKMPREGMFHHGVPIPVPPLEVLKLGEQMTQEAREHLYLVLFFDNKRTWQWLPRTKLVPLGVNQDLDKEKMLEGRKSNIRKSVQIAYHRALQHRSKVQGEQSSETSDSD
Briefly: Inhibition of human His tagged BRPF1 incubated for 30 mins followed by addition of biotinylated peptide and further incubation for 30 mins measured by AlphaScreen assay. The gist of the method:
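Independent AlphaScreen biochemical confirmation of BRPF bromodomain inhibition, with BRD9 and BRD4(BD1) as counter-screens. Test compound was serially diluted from a 100 mM DMSO stock.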
In general terms: Bead proximity is the source of the signal in Alpha formats.

Assay [6] addresses T4, Peregrin (Homo sapiens) (UniProt P55201).
T4 sequence (whole entry): T3 sequence (P55201 whole entry)

Each structure is given as a SMILES string.

Chain of ATPase family AAA domain-containing protein 2B (Q9ULI0 whole entry, the tested form may be a part): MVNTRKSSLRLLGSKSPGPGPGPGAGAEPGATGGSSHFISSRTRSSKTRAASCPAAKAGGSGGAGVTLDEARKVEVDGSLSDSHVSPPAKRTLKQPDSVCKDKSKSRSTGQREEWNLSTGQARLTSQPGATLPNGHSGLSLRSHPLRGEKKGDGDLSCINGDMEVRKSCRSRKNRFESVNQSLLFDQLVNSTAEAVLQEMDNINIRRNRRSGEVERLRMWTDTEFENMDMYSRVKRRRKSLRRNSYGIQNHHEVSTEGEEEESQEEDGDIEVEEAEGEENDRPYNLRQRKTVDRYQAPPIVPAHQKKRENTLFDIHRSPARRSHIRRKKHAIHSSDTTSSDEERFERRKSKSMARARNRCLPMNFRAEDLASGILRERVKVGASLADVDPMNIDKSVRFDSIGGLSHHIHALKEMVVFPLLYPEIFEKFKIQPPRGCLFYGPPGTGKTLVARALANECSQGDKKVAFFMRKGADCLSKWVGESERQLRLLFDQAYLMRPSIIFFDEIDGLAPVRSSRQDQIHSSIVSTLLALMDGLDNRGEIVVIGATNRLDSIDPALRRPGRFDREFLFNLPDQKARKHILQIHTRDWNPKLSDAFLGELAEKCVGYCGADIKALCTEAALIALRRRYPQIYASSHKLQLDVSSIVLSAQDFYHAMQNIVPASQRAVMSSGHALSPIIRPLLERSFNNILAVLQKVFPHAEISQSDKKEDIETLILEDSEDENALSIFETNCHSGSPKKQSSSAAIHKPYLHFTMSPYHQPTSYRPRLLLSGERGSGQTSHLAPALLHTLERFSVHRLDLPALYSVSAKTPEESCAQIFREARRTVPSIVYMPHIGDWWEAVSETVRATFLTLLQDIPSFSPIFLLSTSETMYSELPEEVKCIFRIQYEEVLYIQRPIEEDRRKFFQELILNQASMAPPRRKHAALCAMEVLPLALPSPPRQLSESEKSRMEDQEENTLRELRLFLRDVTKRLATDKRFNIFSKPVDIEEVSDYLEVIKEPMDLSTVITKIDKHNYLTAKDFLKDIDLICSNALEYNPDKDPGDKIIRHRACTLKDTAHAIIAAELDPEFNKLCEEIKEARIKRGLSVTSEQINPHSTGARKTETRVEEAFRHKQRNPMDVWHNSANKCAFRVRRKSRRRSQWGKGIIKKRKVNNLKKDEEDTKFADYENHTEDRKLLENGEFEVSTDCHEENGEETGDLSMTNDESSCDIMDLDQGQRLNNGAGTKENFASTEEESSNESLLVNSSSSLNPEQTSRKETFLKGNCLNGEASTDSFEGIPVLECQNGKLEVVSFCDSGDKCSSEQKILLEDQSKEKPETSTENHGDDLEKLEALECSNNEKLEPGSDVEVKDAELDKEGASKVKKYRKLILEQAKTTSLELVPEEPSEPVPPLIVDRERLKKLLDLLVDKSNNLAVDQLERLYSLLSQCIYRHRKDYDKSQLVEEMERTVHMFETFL

Consider `COc1ccccc1C(=O)Nc1cc2cc(C)c(=O)n(C)c2cc1N1CCCC1`, for which the IC50 is 4.6 µM in assay [1] and 2.6 µM in assay [2].
Turning to `Cc1cc2cc(NS(=O)(=O)c3ccc(C#N)cc3)ccc2n(C)c1=O`, the IC50 in assay [3] is more than 100 µM; in assay [1] it was 4.5 µM; in assay [2], 0.048 µM; in assay [5], 0.14 µM. In assay [4], the ΔTm amounted to 0.95 °C.
On to `CCc1cc2cc(NS(=O)(=O)c3ccc(C#N)cc3)ccc2n(CC)c1=O`, for which the IC50 was more than 100 µM in assay [3], more than 100 µM in assay [1], more than 100 µM in assay [2] and more than 20 µM in assay [5].
In the case of `Cc1cc(C#N)ccc1S(=O)(=O)Nc1ccc2c(ccc(=O)n2C)c1`, the ΔTm in assay [6] came to 6.5 °C; in assay [4], 0.4 °C.
For the compound `Cn1c(=O)ccc2cc(NS(=O)(=O)c3ccc(C#N)c(Cl)c3)ccc21`, the figures for the IC50 in assay [1] and in assay [2] were 7.2 µM and 0.45 µM, respectively. Moreover, in assay [6], the ΔTm came out at 4.3 °C.
As for `COc1cc2c(cc1NS(=O)(=O)c1ccc(C#N)cc1)c(C)cc(=O)n2C`, the IC50 in assay [1] is 17 µM; in assay [2] it was 1.8 µM.

As usually defined, the IC50 is the concentration needed to halve the response being measured. A low value points to greater potency. As usually defined, the ΔTm is the change in melting temperature against a reference sample.
